In publication PMC7159910 (Science Advances, 2020):

Columns and labels:
[1] = target: PHF20L1 TUDOR domain; test: ITC
[2] = test system: PHF20L1 expression in MDA-MB-231 cells; test: Western blotting of PHF20L1 in cells exposed to CoCl2; assay type: cell-based, human; conditions: MDA-MB-231 cells exposed to CoCl2
Outline: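 MDA-MB-231 cells, grown in L-15 medium with 10% FBS at 37°C without CO2, treated with CoCl2 as hypoxia mimic; lysates immunoblotted for PHF20L1 and for HIF1α as hypoxia marker.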

Kd [1] [µM] | Molecule | induction of PHF20L1 protein by hypoxia activator [2]
73.6 | H3K27me2 peptide (ITC) | –
– | [Cl][Co][Cl] [CoCl2, cobalt chloride] | PHF20L1 was indeed induced
